Laboratory results from publication PMC2647857 (Journal of the American Chemical Society, 2009).
Substitutions are numbered along the chain they refer to. Names and notes keep the numbering of the source. Like-named read-outs stand apart in the source and are kept apart here.

B1: NP1: recombinant wild-type nitrophorin 1 of Rhodnius prolixus, NO-carrying heme protein, with M0 present (protein, UniProt Q26239 24-207, looked up)
Nitrophorin-1: KCTKNALAQTGFNKDKYFNGDVWYVTDYLDLEPDDVPKRYCAALAAGTASGKLKEALYHYDPKTQDTFYDVSELQEESPGKYTANFKKVEKNGNVKVDVTSGNYYTFTVMYADDSSALIHTCLHKGNKDLGDLYAVLNRNKDTNAGDKVKGAVTAASLKFSDFISTKDNKCEYDNVSLKSLLTK
modifications: N-terminal Met0 retained
B2: NP4: recombinant wild-type nitrophorin 4 of Rhodnius prolixus, native A1 as first residue (protein, UniProt Q94734 22-205, looked up)
Nitrophorin-4: ACTKNAIAQTGFNKDKYFNGDVWYVTDYLDLEPDDVPKRYCAALAAGTASGKLKEALYHYDPKTQDTFYDVSELQVESLGKYTANFKKVDKNGNVKVAVTAGNYYTFTVMYADDSSALIHTCLHKGNKDLGDLYAVLNRNKDAAAGDKVKSAVSAATLEFSKFISTKENNCAYDNDSLKSLLTK
B3: NP4-E55Q: site-directed mutant of NP4, buried E55 replaced by Gln (protein, UniProt Q94734 22-205, looked up, variant E55Q)
Nitrophorin-4: B2 Nitrophorin-4 with E55Q
B4: NP4-D30A: site-directed mutant of NP4, D30 replaced by Ala (protein, UniProt Q94734 22-205, looked up, variant D30A)
Nitrophorin-4: B2 Nitrophorin-4 with D30A

Legend:
[1] = Spectroelectrochemical midpoint potential of the NO complex; type: physicochemical, Rhodnius prolixus; settings: NO bound
Outline: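 Spectroelectrochemistry of ~0.05 mM E. coli-expressed protein in 0.1 M sodium phosphate or acetate at pH 5.5, 6.5 and 7.5, 27 ± 1 °C. SNAP supplied NO at a level fully complexing both oxidation states. Ag/AgCl reference ([…] mV vs SHE). Absorbance versus applied potential fit to Nernst equation; pH dependence and mutant−standard differences derived.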

[2] = NO binding constant to Fe; design: species or system Rhodnius prolixus; settings: pH 7.5
[3] = ligand-free, cited from earlier work
[4] = NO bound, cited from earlier work
[5] = read-out: Kd for NO dissociation, Fe(III), cited from earlier work
[6] = Spectroelectrochemical midpoint potential, ligand-free; type: physicochemical, Rhodnius prolixus; settings: ligand-free
[7] = Imidazole binding constant to Fe; design: species or system Rhodnius prolixus; settings: pH 5.5

NO formation constant Kf, Fe(III) form ([2]; listed as M0-containing NP1)	Kd ([2]; read-out: NO dissociation constant Kd, Fe(III) form)	increase of imidazole binding constant compared to wild-type [7]	Molecule	Em,NO ([1]; pH 6.5, 27 °C)	Em ([3]; pH 5.5, 27 °C ref 15)	Em ([3]; pH 7.5, 27 °C ref 15)	Em,NO ([4]; pH 5.5, 27 °C ref 15)	Em,NO ([4]; pH 7.5, 27 °C ref 15)	Em,NO ([1]; pH 7.5, 27 °C)	Kd ([5]; pH 5.5 ref 19)	Kd ([5]; pH 7.5 ref 19)	ΔEm = Em(mutant)−Em(standard) ([6]; pH 5.5)	Em ([6]; pH 5.5, 27 °C)	ΔEm = Em(mutant)−Em(standard) ([6]; pH 7.5)	Em ([6]; pH 7.5, 27 °C)	ΔpHΔ(Em,NO) = ΔEm,NO(pH7.5) − ΔEm,NO(pH5.5) [1]	ΔEm,NO = Em(mutant)−Em(standard) ([1]; pH 5.5)	Em,NO ([1]; pH 5.5, 27 °C)	ΔEm,NO = Em(mutant)−Em(standard) ([1]; pH 6.5)	ΔEm,NO = Em(mutant)−Em(standard) ([1]; pH 7.5)
1e+06 M⁻¹	1000 nM		B1	118±3 mV vs. SHE	−274±2 mV vs. SHE	−303±4 mV vs. SHE	154±5 mV vs. SHE	127±4 mV vs. SHE												
			B2	44±2 mV vs. SHE	−259±2 mV vs. SHE	−278±4 mV vs. SHE	94±5 mV vs. SHE		59±2 mV vs. SHE	50 nM	120 nM									
		1 log unit	B3	67±2 mV vs. SHE					126±2 mV vs. SHE			68±3 mV	−191±3 mV vs. SHE	82±4 mV	−196±2 mV vs. SHE	73±6 mV	−6±5 mV	88±1 mV vs. SHE	23±3 mV	67±2 mV
			B4	163±4 mV vs. SHE								46±2 mV	−213±1 mV vs. SHE	62±4 mV	−216±2 mV vs. SHE	53±6 mV	87±5 mV	181±2 mV vs. SHE	119±5 mV	139±2 mV
